Assay results as given in ChEMBL document CHEMBL4689842, “EUbOPEN Chemogenomics Library wave 1” (2021).
“And” between values parts separate entries of the source, which are not always exact repeats. Equal entries are not always repeated.

Tests used:
Format in all cases: toxicity, cell-based
HEK-293T [1] = test: Multiplex assay against HEK293T; conditions: human, 10 µM, compound concentration 10 uM;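 for Population Tubulin-Different-Phenotype (%): share of the cells with healthy nuclei that show this phenotype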
Outline: (§1)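 Cells were classed with CellPathfinder machine-learning gating, first as Hoechst high-intensity objects or normal cells, then (normal cells) as healthy, pyknosed or fragmented nuclei, and finally (pyknosed cells) as mitotic or apoptotic. Staining of live cells at seeding used Hoechst33342, BioTracker Green Microtubule Cytoskeleton Dye, MitoTracker Red and Annexin V Alexa Fluor 680, with imaging on a CQ1 microscope at 37°C and 5% CO2 after compound addition. Tubulin, mitochondrial-mass and membrane-permeability phenotypes are per cents of healthy-nucleus cells.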

Fibroblast [2] = test: Incucyte cell viability with human fibroblast; conditions: 10 µM, compound concentration 10 uM; note: filed as whole numbers so only -1 and 0 and 1 occur
HEK-293T [3] = test: Incucyte cell viability with HEK293T; conditions: human, 10 µM, compound concentration 10 uM; note: filed as whole numbers so only -1 and 0 and 1 occur
U2OS [4] = test: Multiplex assay against U2OS; conditions: human, 10 µM, compound concentration 10 uM; outline: as §1
U2OS [5] = test: Incucyte cell viability with U2OS; conditions: human, 10 µM, compound concentration 10 uM; note: filed as whole numbers so only -1 and 0 and 1 occur
Fibroblast [6] = test: Multiplex assay against human fibroblast; conditions: 10 µM, compound concentration 10 uM; outline: as §1
[7] = 0 h, replicate number 2, timepoint 0 hours
[8] = 6 h, replicate number 1, timepoint 6 hours
[9] = 12 h, replicate number 1, timepoint 12 hours
[10] = 12 h, replicate number 2, timepoint 12 hours
[11] = 18 h, replicate number 1, timepoint 18 hours
[12] = 18 h, replicate number 2, timepoint 18 hours
[13] = 24 h, replicate number 1, timepoint 24 hours
[14] = 24 h, replicate number 2, timepoint 24 hours

Compound: Cc1c(Oc2ccc(F)cc2)c(OC(C)C)nn1-c1ccc(C2CC2)cn1 [IPP/CNRS-A019]
- Population Apoptotic (%) (HEK-293T [1]; 12 h, replicate 1): 12% and 19%
- Population Fragmented Nuclei (%) (HEK-293T [1]; 12 h, replicate 1): 13% and 11%
- Population Healthy Nuclei (%) (HEK-293T [1]; 12 h, replicate 1): 69% and 68%
- Population Hoechst High Intensity Objects (%) (HEK-293T [1]; 12 h, replicate 1): 8% and 10%
- Population Membrane Permeable-Phenotype (%) (HEK-293T [1]; 12 h, replicate 1): 5% and 3%
- Population Mitochondria Different-Phenotype (%) (HEK-293T [1]; 12 h, replicate 1): 7% and 5%
- Population Mitotic Cells (%) (HEK-293T [1]; 12 h, replicate 1): 87% and 80%
- Population Normal (%) (HEK-293T [1]; 12 h, replicate 1): 91% and 89%
- Population Pyknosed Nuclei (%) (HEK-293T [1]; 12 h, replicate 1): 17% and 19%
- Population Tubulin-Different-Phenotype (%) (HEK-293T [1]; 12 h, replicate 1): 7% and 3%
- Total Cell Count (HEK-293T [1]; 12 h, replicate 1): 607 and 515
- Population Apoptotic (%) (HEK-293T [1]; 12 h, replicate 2): 15% and 18%
- Population Fragmented Nuclei (%) (HEK-293T [1]; 12 h, replicate 2): 7% and 9%
- Population Healthy Nuclei (%) (HEK-293T [1]; 12 h, replicate 2): 89% and 86%
- Population Hoechst High Intensity Objects (%) (HEK-293T [1]; 12 h, replicate 2): 2% and 1%
- Population Membrane Permeable-Phenotype (%) (HEK-293T [1]; 12 h, replicate 2): 4% and 1%
- Population Mitochondria Different-Phenotype (%) (HEK-293T [1]; 12 h, replicate 2): 17%
- Population Mitotic Cells (%) (HEK-293T [1]; 12 h, replicate 2): 84% and 81%
- Population Normal (%) (HEK-293T [1]; 12 h, replicate 2): 97% and 98%
- Population Pyknosed Nuclei (%) (HEK-293T [1]; 12 h, replicate 2): 2% and 3%
- Total Cell Count (HEK-293T [1]; 12 h, replicate 2): 1658 and 1670
- Population Apoptotic (%) (HEK-293T [1]; 24 h, replicate 1): 28% and 16%
- Population Fragmented Nuclei (%) (HEK-293T [1]; 24 h, replicate 1): 12% and 14%
- Population Healthy Nuclei (%) (HEK-293T [1]; 24 h, replicate 1): 77%
- Population Hoechst High Intensity Objects (%) (HEK-293T [1]; 24 h, replicate 1): 6%
- Population Membrane Permeable-Phenotype (%) (HEK-293T [1]; 24 h, replicate 1): 10%
- Population Mitochondria Different-Phenotype (%) (HEK-293T [1]; 24 h, replicate 1): 4% and 8%
- Population Mitotic Cells (%) (HEK-293T [1]; 24 h, replicate 1): 71% and 83%
- Population Normal (%) (HEK-293T [1]; 24 h, replicate 1): 93%
- Population Pyknosed Nuclei (%) (HEK-293T [1]; 24 h, replicate 1): 10% and 7%
- Population Tubulin-Different-Phenotype (%) (HEK-293T [1]; 24 h, replicate 1): 6% and 9%
- Total Cell Count (HEK-293T [1]; 24 h, replicate 1): 595 and 667
- Population Apoptotic (%) (HEK-293T [1]; 24 h, replicate 2): 9% and 6%
- Population Fragmented Nuclei (%) (HEK-293T [1]; 24 h, replicate 2): 19% and 8%
- Population Healthy Nuclei (%) (HEK-293T [1]; 24 h, replicate 2): 78% and 89%
- Population Hoechst High Intensity Objects (%) (HEK-293T [1]; 24 h, replicate 2): 2%
- Population Membrane Permeable-Phenotype (%) (HEK-293T [1]; 24 h, replicate 2): 2%
- Population Mitotic Cells (%) (HEK-293T [1]; 24 h, replicate 2): 90% and 93%
- Population Normal (%) (HEK-293T [1]; 24 h, replicate 2): 97%
- Population Pyknosed Nuclei (%) (HEK-293T [1]; 24 h, replicate 2): 2% and 1%
- Population Tubulin-Different-Phenotype (%) (HEK-293T [1]; 24 h, replicate 2): 20%
- Total Cell Count (HEK-293T [1]; 24 h, replicate 2): 2108 and 1925
- Growth Rate (Fibroblast [2]; [7]): 0
- Growth Rate (Fibroblast [2]; [8]): 0
- Growth Rate (Fibroblast [2]; [9]): 0
- Growth Rate (Fibroblast [2]; [10]): 1
- Growth Rate (Fibroblast [2]; [11]): 0
- Growth Rate (Fibroblast [2]; [12]): 1
- Growth Rate (Fibroblast [2]; [13]): 0
- Growth Rate (Fibroblast [2]; [14]): 1
- Growth Rate (HEK-293T [3]; 0 h, replicate number 1, timepoint 0 hours): 0
- Growth Rate (HEK-293T [3]; [7]): 1
- Growth Rate (HEK-293T [3]; [14]): 1
- Population Apoptotic (%) (U2OS [4]; 12 h, replicate 1): 23% and 20%
- Population Fragmented Nuclei (%) (U2OS [4]; 12 h, replicate 1): 3%
- Population Healthy Nuclei (%) (U2OS [4]; 12 h, replicate 1): 88%
- Population Hoechst High Intensity Objects (%) (U2OS [4]; 12 h, replicate 1): 2% and 3%
- Population Membrane Permeable-Phenotype (%) (U2OS [4]; 12 h, replicate 1): 12% and 11%
- Population Mitochondria Different-Phenotype (%) (U2OS [4]; 12 h, replicate 1): 11% and 23%
- Population Mitotic Cells (%) (U2OS [4]; 12 h, replicate 1): 76% and 80%
- Population Normal (%) (U2OS [4]; 12 h, replicate 1): 97% and 96%
- Population Pyknosed Nuclei (%) (U2OS [4]; 12 h, replicate 1): 7% and 6%
- Population Tubulin-Different-Phenotype (%) (U2OS [4]; 12 h, replicate 1): 14% and 25%
- Total Cell Count (U2OS [4]; 12 h, replicate 1): 250 and 141
- Population Apoptotic (%) (U2OS [4]; 12 h, replicate 2): 50% and 33%
- Population Fragmented Nuclei (%) (U2OS [4]; 12 h, replicate 2): 5% and 8%
- Population Healthy Nuclei (%) (U2OS [4]; 12 h, replicate 2): 90% and 87%
- Population Hoechst High Intensity Objects (%) (U2OS [4]; 12 h, replicate 2): 11% and 13%
- Population Membrane Permeable-Phenotype (%) (U2OS [4]; 12 h, replicate 2): 15% and 7%
- Population Mitochondria Different-Phenotype (%) (U2OS [4]; 12 h, replicate 2): 21% and 25%
- Population Mitotic Cells (%) (U2OS [4]; 12 h, replicate 2): 50% and 66%
- Population Normal (%) (U2OS [4]; 12 h, replicate 2): 88% and 86%
- Population Pyknosed Nuclei (%) (U2OS [4]; 12 h, replicate 2): 4%
- Population Tubulin-Different-Phenotype (%) (U2OS [4]; 12 h, replicate 2): 19% and 24%
- Total Cell Count (U2OS [4]; 12 h, replicate 2): 152 and 113
- Population Apoptotic (%) (U2OS [4]; 24 h, replicate 1): 42% and 34%
- Population Fragmented Nuclei (%) (U2OS [4]; 24 h, replicate 1): 2% and 3%
- Population Healthy Nuclei (%) (U2OS [4]; 24 h, replicate 1): 93% and 90%
- Population Hoechst High Intensity Objects (%) (U2OS [4]; 24 h, replicate 1): 2% and 1%
- Population Membrane Permeable-Phenotype (%) (U2OS [4]; 24 h, replicate 1): 8% and 7%
- Population Mitochondria Different-Phenotype (%) (U2OS [4]; 24 h, replicate 1): 9%
- Population Mitotic Cells (%) (U2OS [4]; 24 h, replicate 1): 57% and 65%
- Population Normal (%) (U2OS [4]; 24 h, replicate 1): 97% and 98%
- Population Pyknosed Nuclei (%) (U2OS [4]; 24 h, replicate 1): 5%
- Population Tubulin-Different-Phenotype (%) (U2OS [4]; 24 h, replicate 1): 25% and 18%
- Total Cell Count (U2OS [4]; 24 h, replicate 1): 149 and 352
- Population Fragmented Nuclei (%) (U2OS [4]; 24 h, replicate 2): 8% and 7%
- Population Healthy Nuclei (%) (U2OS [4]; 24 h, replicate 2): 87% and 85%
- Population Hoechst High Intensity Objects (%) (U2OS [4]; 24 h, replicate 2): 4% and 5%
- Population Membrane Permeable-Phenotype (%) (U2OS [4]; 24 h, replicate 2): 15% and 9%
- Population Mitochondria Different-Phenotype (%) (U2OS [4]; 24 h, replicate 2): 24% and 37%
- Population Normal (%) (U2OS [4]; 24 h, replicate 2): 95% and 94%
- Population Pyknosed Nuclei (%) (U2OS [4]; 24 h, replicate 2): 4% and 6%
- Population Tubulin-Different-Phenotype (%) (U2OS [4]; 24 h, replicate 2): 16% and 24%
- Total Cell Count (U2OS [4]; 24 h, replicate 2): 184 and 121
- Growth Rate (U2OS [5]; [7]): 0
- Growth Rate (U2OS [5]; [8]): 1
- Growth Rate (U2OS [5]; 6 h, replicate number 2, timepoint 6 hours): 0
- Growth Rate (U2OS [5]; [9]): 1
- Growth Rate (U2OS [5]; [10]): 0
- Growth Rate (U2OS [5]; [11]): 1
- Growth Rate (U2OS [5]; [12]): 0
- Growth Rate (U2OS [5]; [13]): 1
- Growth Rate (U2OS [5]; [14]): 0
- Population Apoptotic (%) (Fibroblast [6]; 12 h, replicate 1): 78% and 77%
- Population Fragmented Nuclei (%) (Fibroblast [6]; 12 h, replicate 1): 26% and 22%
- Population Healthy Nuclei (%) (Fibroblast [6]; 12 h, replicate 1): 58% and 60%
- Population Hoechst High Intensity Objects (%) (Fibroblast [6]; 12 h, replicate 1): 12% and 13%
- Population Membrane Permeable-Phenotype (%) (Fibroblast [6]; 12 h, replicate 1): 5%
- Population Mitochondria Different-Phenotype (%) (Fibroblast [6]; 12 h, replicate 1): 3% and 6%
- Population Mitotic Cells (%) (Fibroblast [6]; 12 h, replicate 1): 21% and 22%
- Population Normal (%) (Fibroblast [6]; 12 h, replicate 1): 87% and 86%
- Population Pyknosed Nuclei (%) (Fibroblast [6]; 12 h, replicate 1): 15% and 18%
- Population Tubulin-Different-Phenotype (%) (Fibroblast [6]; 12 h, replicate 1): 9% and 4%
- Total Cell Count (Fibroblast [6]; 12 h, replicate 1): 308 and 230
- Population Fragmented Nuclei (%) (Fibroblast [6]; 12 h, replicate 2): 33% and 67%
- Population Healthy Nuclei (%) (Fibroblast [6]; 12 h, replicate 2): 49% and 28%
- Population Hoechst High Intensity Objects (%) (Fibroblast [6]; 12 h, replicate 2): 38% and 40%
- Population Mitochondria Different-Phenotype (%) (Fibroblast [6]; 12 h, replicate 2): 19% and 42%
- Population Normal (%) (Fibroblast [6]; 12 h, replicate 2): 61% and 59%
- Total Cell Count (Fibroblast [6]; 12 h, replicate 2): 103 and 83
- Population Apoptotic (%) (Fibroblast [6]; 24 h, replicate 1): 69% and 48%
- Population Fragmented Nuclei (%) (Fibroblast [6]; 24 h, replicate 1): 22% and 21%
- Population Healthy Nuclei (%) (Fibroblast [6]; 24 h, replicate 1): 62% and 63%
- Population Hoechst High Intensity Objects (%) (Fibroblast [6]; 24 h, replicate 1): 16% and 19%
- Population Membrane Permeable-Phenotype (%) (Fibroblast [6]; 24 h, replicate 1): 5% and 4%
- Population Mitochondria Different-Phenotype (%) (Fibroblast [6]; 24 h, replicate 1): 7%
- Population Mitotic Cells (%) (Fibroblast [6]; 24 h, replicate 1): 30% and 51%
- Population Normal (%) (Fibroblast [6]; 24 h, replicate 1): 83% and 80%
- Population Pyknosed Nuclei (%) (Fibroblast [6]; 24 h, replicate 1): 14% and 15%
- Population Tubulin-Different-Phenotype (%) (Fibroblast [6]; 24 h, replicate 1): 9% and 4%
- Total Cell Count (Fibroblast [6]; 24 h, replicate 1): 321 and 238
- Population Fragmented Nuclei (%) (Fibroblast [6]; 24 h, replicate 2): 44% and 63%
- Population Healthy Nuclei (%) (Fibroblast [6]; 24 h, replicate 2): 46% and 34%
- Population Hoechst High Intensity Objects (%) (Fibroblast [6]; 24 h, replicate 2): 38%
- Population Membrane Permeable-Phenotype (%) (Fibroblast [6]; 24 h, replicate 2): 10% and 0%
- Population Normal (%) (Fibroblast [6]; 24 h, replicate 2): 61%
- Total Cell Count (Fibroblast [6]; 24 h, replicate 2): 103 and 84
